pIC50: −log10 of the molar value.
Key:
Jurkat [1] = experiment: Inhibitory concentration required for 50% apoptosis induction was evaluated using jurkat cells (T-lymphoma cells); format: functional, cell-based; details: Homo sapiens
In short: (§1)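 Jurkat T-lymphoma cells exposed 24 h to rising concentrations (0.1–100 μM). Ethanol-fixed cells then RNase-digested and stained with propidium iodide. Flow-cytometric cell-cycle analysis scored the hypodiploid (sub-G0/G1) fraction as apoptotic cells with fragmented DNA. IC50 taken from these concentration–response series.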

Jurkat [2] = experiment: Inhibitory concentration required for 50% apoptosis induction was evaluated using jurkat cells (T-lymphoma cells); NA means not active.; format: functional, cell-based, Homo sapiens; in short: as §1

CCCCCCCCCCCCCCC(CO)NC(=O)OC(C)(C)C (stereo not given)
pIC50 (Jurkat [1]): 4.55

CCCCCCCCCCCCCCC(CN(CC(=O)OCC)CC(=O)OCC)NC(=O)OC(C)(C)C (stereo not given)
pIC50 (Jurkat [1]): < 4.22

CCCCCCCCCCCCCCC(N)CN(CC(=O)OCC)CC(=O)OCC (stereo not given)
pIC50 (Jurkat [1]): 4.49

CCCCCCCCCCCCCCC(CNCC)NC(=O)OC(C)(C)C (stereo not given)
pIC50 (Jurkat [1]): 5.22

CCCCCCCCCCCCCCC(CN(CC)CC)NC(=O)OC(C)(C)C (stereo not given)
pIC50 (Jurkat [1]): 4.68

CCCCCCCCCCCCCCC(N)CN (stereo not given)
pIC50 (Jurkat [1]): 4.26

CCCCCCCCCCCCCCC(CNCC(=O)OCC)NC(=O)OC(C)(C)C (stereo not given)
pIC50 (Jurkat [1]): 4.55

CCCCCCCCCCCCCCC(=O)NC(CCCCCCCCCCCCCC)COC(=O)CCCCCC (stereo not given)
IC50 (Jurkat [2]): Not Active

CCCCCCCCCCCCCCC(CNCCCCC(=O)O)NC(=O)OC(C)(C)C (stereo not given)
pIC50 (Jurkat [1]): 4.74

CCCCCCCCCCCCCCC(N)CO (stereo not given)
pIC50 (Jurkat [1]): 5.15

CCCCCCCCCCCCCCC(COCc1ccccc1)NC(=O)CCC(=O)O (stereo not given)
pIC50 (Jurkat [1]): 4.52

CCCCCCCCCCCCCCC(CO)NCCCCCC (stereo not given)
pIC50 (Jurkat [1]): 5.22

CCCCCCCCCCCCCCC(N)COCc1ccccc1 (stereo not given)
pIC50 (Jurkat [1]): 5.52

CCCCCCCCCCCCCCC(COCc1ccccc1)N(CC)CC (stereo not given)
pIC50 (Jurkat [1]): 4.70

CCCCCCCCCCCCCCC(CO)N(CC)CC (stereo not given)
pIC50 (Jurkat [1]): 6.00

CCCCCCCCCCCCCCC(=O)NC(CCCCCCCCCCCCCC)COC(=O)CCCCCCCCCCCCCC (stereo not given)
IC50 (Jurkat [2]): Not Active

CCCCCCCCCCCCCCC(CN(CC)CC)NCCCCC(=O)O (stereo not given)
IC50 (Jurkat [2]): Not Active

CCCCCCCCCCCCCCC(COCc1ccccc1)NCC(=O)O (stereo not given)
pIC50 (Jurkat [1]): 5.52

CCCCCCCCCCCCCCC(O)CNCc1ccccc1 (stereo not given)
pIC50 (Jurkat [1]): 4.57

CCCCCCCCCCCCCCC(O)CNC1CCCCC1 (stereo not given)
pIC50 (Jurkat [1]): 5.22

CCCCCCCCCCCCCCC(COC(=O)CCCCCC)NC(=O)CCCCCC (stereo not given)
IC50 (Jurkat [2]): Not Active

CCCCCCCCCCCCCCC(N)CN(CC)CC (stereo not given)
pIC50 (Jurkat [1]): 5.15

CCCCCCCCCCCCCCC(CN)NC(=O)OC(C)(C)C (stereo not given)
pIC50 (Jurkat [1]): 5.22

CCCCCCCCCCCCCCC(CO)NCC (stereo not given)
pIC50 (Jurkat [1]): 5.22

CCCCCCCCCCCCCCC(N)CNCC(=O)O (stereo not given)
pIC50 (Jurkat [1]): 4.51

CCCCCCCCCCCCCCC(CO)NC(=O)CCCC(=O)O (stereo not given)
pIC50 (Jurkat [1]): 4.62

CCCCCCCCCCCCCCC(N)CNCCCCC(=O)O (stereo not given)
pIC50 (Jurkat [1]): 4.26

CCCCCCCCCCCCCCC(COCc1ccccc1)NC(=O)CCCC(=O)O (stereo not given)
pIC50 (Jurkat [1]): < 4.30

CCCCCCCCCCCCCCC(N)CNCC(=O)OCC (stereo not given)
IC50 (Jurkat [2]): Not Active

CCCCCCCCCCCCCCC(COCc1ccccc1)NCC (stereo not given)
pIC50 (Jurkat [1]): 5.22

From ChEMBL document CHEMBL1135333, “Long-chain aminoalcohol and diamine derivatives induce apoptosis through a caspase-3 dependent pathway” (Bioorg Med Chem Lett, 2002)
